SKKanGAS inh = SKKanGAS growth inhibition; 1.3% of 300,000 active; inhibition, % at 7.5 µM; S. pyogenes SKKanGAS, kanamycin growth, BacTiter-Glo, 6 h;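 active means mean replicate score, as percent of positive control median, at least 50; inconclusive means mean below 50 but one replicate at or above 50; inactive means mean and every replicate below 50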;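 further: strain carries kanamycin resistance gene driven by streptokinase promoter and grows in 40 µg/ml kanamycin; loss of luminescence reflects streptokinase promoter inhibition or plain growth inhibition; 0% = median of DMSO wells and 100% = positive control at its reference dose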
Calb FLC = C. albicans growth modulation with fluconazole | growth inhibition, % (no concentration beside the values) | C. albicans CaCi-2 (fluconazole-resistant clinical isolate) + fluconazole, Alamar Blue growth, 48 h | AID 1979 | 0.57% of 300,000 active;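 active means growth inhibition above about 58% in most replicates, limit read from the data, passing the limit was not always enough; inconclusive means exactly half the replicates above a set limit; inactive means most replicates below a set limit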;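 further: all wells also contain fluconazole at 8 µg/ml as a sub-toxic cotreatment; 0% = median of DMSO wells and 100% = median of geldanamycin control wells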
ARFGAP1 inh = inhibitors of rat ARFGAP1. Q62848. Arfgap1-stimulated ARF1 GTP hydrolysis, GDP FP detection. inhibition, % at 16.5 µM. 0.26% of 360,000 active. AID 651572;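 active means inhibition above a per-plate limit, mean inhibition of low control wells plus 3 SD, cut at about 25% in these data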;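 further: 0% = DMSO wells with enzyme and 100% = wells lacking Arfgap1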
Target sequence (Q62848 1-136 limits assumed): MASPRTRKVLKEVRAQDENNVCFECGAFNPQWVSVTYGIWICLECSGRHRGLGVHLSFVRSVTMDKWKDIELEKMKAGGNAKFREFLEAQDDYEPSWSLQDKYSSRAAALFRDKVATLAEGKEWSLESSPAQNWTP
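system = rat Arfgap1 catalytic domain, aa 1-136 | technique = FP, GDP Alexa 633 tracer displaced from anti-GDP antibody, 620/688 nm | compound = one concentration, 16.5 µM, DMSO 1.26% | medium = HEPES-based buffer, pH 7.5 | timing = compound-enzyme preincubation 20 min, reaction 120 min, detection 60 min, 25 °C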
sPLA2-III inh = Blocks human group III sPLA2 activity | 0.56% of 370,000 active | inhibition, % at 12.2 µM | Q9NZ20 | QFRET BODIPY PC-A2 liposome hydrolysis, fluorescence;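 active means inhibition above mean plus 3 SD of compounds lying within the high and low control bounds, cut at about 19% in these data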;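 further: 0% = median of test compound wells and 100% = no enzyme DMSO wells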
ASAP1 GAP inh = ASAP1 ArfGAP inhibition. Q9ULH1. ASAP1-stimulated ARF1 GTP hydrolysis, GDP FP detection. inhibition, % at 16.5 µM. 0.19% of 360,000 active. AID 624377; in the data active means inhibition above about 25%;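 further: 0% = vehicle with enzyme and substrate and 100% = no enzyme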
hGIII sPLA2 conf = human GIII-sPLA2 inhibition, confirmation | inhibition, % at 12.2 µM | shares compounds with sPLA2-III inh | recombinant hGIII-sPLA2, BODIPY PC-A2 QFRET fluorescence | 34% of 2,000 active | AID 743280;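 active means mean inhibition across triplicates above the hit cutoff set in the earlier primary screen, cut at about 19% in these data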;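 further: 0% = enzyme with DMSO and 100% = DMSO wells lacking enzyme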
BODIPY interf = optically interferes with 535nm fluorescence in sPLA2 counter-screen. shares compounds with sPLA2-III inh. 8.5% of 2,000 active. inhibition, % at 12.2 µM. BODIPY FL product fluorescence interference, QFRET;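 active means average inhibition above the solvent-only control mean plus 3 SD, cut at about 6% in these data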;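 further: 0% = DMSO with substrate plus product and 100% = DMSO with substrate alone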
535nm interf DR = interferes with 535nm fluorescence in dose response counter-screen. 240 tested, under 10 active. IC50, µM. BODIPY FL product fluorescence interference, cell-free. AID 743455. shares compounds with sPLA2-III inh;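 active means IC50 at or below 10 µM; inactive means IC50 above 10 µM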
An asterisk follows results filed as active; u = inconclusive; x = no result shown. In the library only some 2.3% were active in any assay of this set; here they are far more common.

SMILES	SKKanGAS inh	Calb FLC	ARFGAP1 inh	sPLA2-III inh	ASAP1 GAP inh	hGIII sPLA2 conf	BODIPY interf	others
O=C(O)CCC(=O)Nc1cccc(C(=O)Nc2ccc(Br)cc2)c1	-8	-2	2	0	-5	x	x
CCOC(=O)[C@]12CCCCC/C=C\1N(CCc1ccc(Cl)cc1)C(=O)[C@H]2CC(=O)NCc1ccc(C)o1	x	x	x	-6	x	x	x
CC(C)C(N)c1csc(Nc2nncc3ccccc23)n1 (stereo unspecified)	x	x	-2	20*	3	6	-16
O=C(/C=C/c1cccs1)NNC(=O)c1cccc([N+](=O)[O-])c1	x	x	10	1	-10	x	x
Cc1ccc([N+](=O)[O-])c(-c2n[nH]c(=S)n2-c2cccc(Cl)c2)c1	5	17	5	31*	-13	22*	6.6*
COC(=O)[C@]12C[C@H](CC(=O)NCCCN3CCCC3=O)C(=O)N(Cc3ccc(Cl)cc3Cl)C1=C[C@H](C1CCCC1)O[C@@H]2C	x	x	x	-21	x	x	x
CCN(CC)CCNC(=O)c1cc2c(-c3cccc(OC)c3)nn(C)c2s1	-3	9	6	-9	11	x	x
CCc1ccc(N2C(=O)C[C@@](C#N)(C(=O)OC)[C@H]2c2ccccc2)cc1	x	x	x	-2	x	x	x
CCCCn1c(C23CC4CC(CC(C4)C2)C3)n[nH]c1=S	20	2	-1	25*	3	44*	4	535nm interf DR=>122
CC(C)C1Nc2c(O)cc(Cl)c([N+](=O)[O-])c2C2C=CCC21 (stereo unspecified)	79*	81	-15	19*	0	13	10*
Clc1ccc([C@H]2OC[C@@]3(CNCc4ccc5c(c4)OCO5)CS[C@H](c4ccc(Cl)cc4)N23)cc1	x	x	x	11	x	x	x
O=C(CN(CCc1ccccc1)S(=O)(=O)c1cccs1)N1CCOCC1	x	x	x	3	x	x	x
CCCCNC(=S)NNC(=O)c1csc(C)c1C	0	-6	3	27*	-3	29*	-2	535nm interf DR=>122
Cc1ccc(/C=N/n2c(COc3ccccc3)n[nH]c2=S)o1	-3	27	-5	20*	-2	25*	3
Cc1cc(C)c(NS(=O)(=O)c2ccc(NC(=O)c3cccs3)cc2)c(C)c1	31	-5	9	-19	9	x	x
Cc1ccc2nc(N3C(=O)C(O)=C(C(=O)c4ccco4)C3c3ccc(O)cc3)sc2c1 (stereo unspecified)	13	21	1	-20	14	x	x
COc1ccc(Cl)cc1C(=O)NNC(=O)c1cccc(S(=O)(=O)N(C)C)c1	0	14	6	22*	4	-8	-6
CC(=O)CC[C@@H]1CC[C@]2(CCCN(S(C)(=O)=O)C2)O1	x	x	x	22*	x	-2	-6
O=C(/C=C/c1ccccc1)NC(=S)NNC(=O)c1cnccn1	64*	67	23	25*	-6	34*	-1	535nm interf DR=>122
O=C1C(=Cc2cccc(Cl)c2)CCc2ccccc21	x	x	-3	21*	-1	-1	-3
O=C(CN1CCc2onc(-c3ccc(-n4cc(-c5ccccc5)nn4)cc3)c2C1=O)N1CCOCC1	x	x	x	-1	x	x	x
CC(C)OC(=O)c1c(N)sc2c1CCCC2	x	x	9	20*	1	18	-4
CCCCNC(=O)C1c2ccccc2OCC(=O)N1CC(F)(F)F (stereo unspecified)	x	x	4	20*	-7	-5	-6
Cc1ccc(NC(=O)CCN2CCN(CCO)CC2)cc1Br	-6	-3	-8	23*	5	-5	-3
CC(C)(CO)CNc1ccn2nccc2n1	x	x	-4	22*	7	0	-2
CC(NC(=O)CN1CCOCC1)c1ccc(F)cc1 (stereo unspecified)	-3	-5	-3	21*	1	-5	-5
CC(=O)C1=C(C)Nc2ncnn2C1c1ccc(F)cc1 (stereo unspecified)	-1	5	8	22*	-3	11	-5

Assay outcomes: PubChem BioAssay, several laboratories
